# Experimental data collected from several papers.
# Lines come from different studies, so protocols differ.
# Target: Serine/threonine-protein kinase 25 (STK25, Homo sapiens, UniProt O00506)
SMILES,test,conditions,remaining binding [%]
CCCOc1ccc([C@H]2[C@H](C(=O)O)[C@@H](c3ccc4c(c3)OCO4)CN2CC(=O)Nc2c(CC)cccc2CC)cc1,"cell-free assay, competition with immobilised ligand",1 µM,100
F[C@@H]1CCN(c2nccc(-c3cnn4ncccc34)n2)C1,binding,1 µM,100
O=C(NCCCN1CCOCC1)c1ccc(Nc2ncc(Cl)c(-c3ccc(Cl)s3)n2)cc1,"binding, competition with immobilised ligand",1 µM,89
CC(=O)C1=C(C)N(c2cccc(C(F)(F)F)c2)C(=O)N[C@@H]1c1ccc(C#N)nc1,"cell-free assay, competition with immobilised ligand",1 µM,89.9
O=C(c1ccc(Nc2nccc(-c3cc4ccccc4s3)n2)cc1)N1CCC(N2CCCC2)CC1,"binding, competition with immobilised ligand",1 µM,22
CN([C@@H]1CCc2c(CC(=O)O)c3cc(S(C)(=O)=O)ccc3n2C1)S(=O)(=O)c1ccc(F)cc1,"cell-free assay, competition with immobilised ligand",1 µM,100
O=C(Nc1c[nH]nc1C(=O)NC1CCNCC1)c1cc(F)cc(F)c1,"binding, competition with immobilised ligand",1 µM,85
O=C(NCCCN1CCOCC1)c1ccc(Nc2nccc(-c3cc4ccccc4s3)n2)cc1,"binding, competition with immobilised ligand",1 µM,67
Nc1ncc2c(n1)-c1c([nH]c3ccc(C#CC4CC4)cc13)CCCC2,"binding, competition with immobilised ligand",1 µM,100
CCC(=O)N[C@H]1CC[C@@H](C(=O)N(C)c2ccc(-c3nc4ccccc4o3)cc2)C1,"cell-free assay, competition with immobilised ligand",1 µM,100
N[C@@H]1CCN(c2nccc(-c3cnn4ncccc34)n2)C1,binding,1 µM,100
COc1cnc(Nc2cccc(S(N)(=O)=O)c2)nc1N1CCN(c2ccccc2)CC1,"binding, competition with immobilised ligand",1 µM,100
CN(C)c1nccc(-c2cnc3ncccn23)n1,binding,1 µM,100
COc1cnc(Nc2cccc(S(N)(=O)=O)c2)nc1N1CCN(c2ccccc2)C(=O)C1,"binding, competition with immobilised ligand",1 µM,100
COc1ccnn2ncc(-c3ccnc(N(C)C)n3)c12,binding,1 µM,100
N#CC1(c2ccccn2)CCN(Cc2cc(C(=O)N3CCCC3)c(=O)n3ccccc23)CC1,"cell-free assay, competition with immobilised ligand",1 µM,97
CN(CCCC(F)(F)F)c1nccc(-c2cnn3ncccc23)n1,binding,1 µM,100
CNC(=O)Nc1ccc2c(c1)CC[C@@]21OC(=O)N(CC(=O)N(Cc2ccc(F)cc2)[C@@H](C)C(F)(F)F)C1=O,"cell-free assay, competition with immobilised ligand",1 µM,99
C[C@H]1CCN(c2nccc(-c3cnn4ncccc34)n2)C1,binding,1 µM,100
COc1ncc2cc3ccccc3nc2c1C#N,"cell-free assay, competition with immobilised ligand",5 µM,100
